Bioassay records as filed in PubChem BioAssay.
GSK3A inh: inhibitors of human GSK-3 alpha kinase. ADP-Glo luminescence, 60 min. inhibition, % at 10 µM. 320,000 compounds, 0.1% hits;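 active means more than half of replicates show inhibition above 20%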;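 further: GST-tagged GSK-3 alpha with peptide substrate and 25 µM ATP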
Dyrk1A ADPGlo: inhibitors of rat Dyrk1A kinase. ADP-Glo luminescence, NFATc1 peptide. inhibition, % at 12.5 µM. AID 504441. Q63470. 310,000 compounds, 0.43% hits; in the data active means inhibition above about 50%
STK33 inh: inhibitors of human STK33 kinase; Q9BYT3; inhibition, % at 10 µM; purified STK33, MBP phosphorylation, ADP-Glo luminescence; 320,000 compounds, 0.073% hits; AID 2661;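 active means inhibition at or above 25%, using the most active replicate where run in duplicate; inactive means inhibition below 25%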
Target sequence (Q9BYT3 whole entry, looked up): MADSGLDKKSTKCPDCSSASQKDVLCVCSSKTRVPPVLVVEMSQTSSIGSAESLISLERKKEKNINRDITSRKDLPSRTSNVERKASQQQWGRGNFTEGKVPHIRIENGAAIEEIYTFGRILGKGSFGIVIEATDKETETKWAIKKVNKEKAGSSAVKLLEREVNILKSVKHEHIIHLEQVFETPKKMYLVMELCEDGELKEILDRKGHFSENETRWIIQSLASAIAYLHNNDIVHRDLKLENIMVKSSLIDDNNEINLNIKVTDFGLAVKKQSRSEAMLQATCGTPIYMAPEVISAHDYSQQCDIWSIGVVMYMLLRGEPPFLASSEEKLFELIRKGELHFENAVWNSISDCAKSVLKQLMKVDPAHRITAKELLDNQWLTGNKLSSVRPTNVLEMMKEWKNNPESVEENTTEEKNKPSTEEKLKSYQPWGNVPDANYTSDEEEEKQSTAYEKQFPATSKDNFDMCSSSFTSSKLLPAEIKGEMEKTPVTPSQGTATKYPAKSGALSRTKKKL
GSK3beta inhib: human GSK3beta kinase inhibition | P49841 | AID 2097 | activity score (negative = inhibition), % at 10 µM | 300,000 compounds, 0.038% hits | GST-GSK3beta kinase, ADP-Glo luminescence, 60 min; hits give low values;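 active means more than half of replicate wells score below -50%, meaning over 50% inhibition versus plate controls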
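Assay system: GST-tagged human GSK3beta kinase, cell-free; Input: 1.6 ng GSK3beta; Medium: Tris/MgCl2 kinase buffer; Timing: 60 min enzyme reaction, room temperature; Signal: ADP-Glo luminescence quantifying ADP generated by kinase; Evaluation: score relative to plate controls; Benchmarks: DMSO neutral wells and GW8510 at 20 µM as positive.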
Dyrk1A artifact: counter-screen for Dyrk1A inhibitors: ADP-Glo luciferase artifacts. ADP-Glo luciferase artifact assay, no Dyrk1A, luminescence. AC50, µM (doses to about 12 µM). AID 588348. shares compounds with Dyrk1A ADPGlo. 1,300 tested, under 10 active;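 active means fitted half-maximal dose AC50 no more than ten times the top valid tested dose, with luminescence dropping as dose rises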
Large screens that a line does not name were inactive (follow-up assays come after a bar, where shown); ! = not confirmed by another sample. This excerpt belongs to a sample that is enriched for hits.

O=C1NC(C(=O)O)=CC(c2cccc(Cl)c2Cl)N1 (stereo unspecified)	none (no result: GSK3beta inhib)
O=C1C(C=Nc2ccccc2)=C(O)c2ccccc21	none
CCOC(=O)C1=C(C)OC(N)=C(C#N)C1c1ccc(O)c(OC)c1 (stereo unspecified)	Dyrk1A ADPGlo 51.4 | Dyrk1A artifact inactive
COCCNC(=O)Cn1c(=O)n(CCCC(=O)NCc2ccc3c(c2)OCO3)c(=O)c2sccc21	none
Cc1ccc(N2CCN(c3ccc(NC(=O)CCC(=O)O)cc3)CC2)cc1	none
CCO[C@@H]1OC(C(=O)N2CCCCCCC2)=C[C@H](c2cn(C(C)=O)c3ccccc23)[C@H]1CCCO	none
NC(=S)Nc1ccc2cn[nH]c2c1	none
Cc1ccc(-c2oc3ncnc(N)c3c2-c2ccc(C)cc2)cc1	none
Nc1nn(-c2ccccc2Cl)cc1-c1nn[nH]n1	none
COc1ccccc1N=c1oc2cc(O)ccc2cc1C(=O)NCC1CCCO1 (stereo unspecified)	none
Nc1nc(N)nc(-c2ccc(Cl)c(Cl)c2)n1	Dyrk1A ADPGlo 84.4 (no result: GSK3beta inhib) | Dyrk1A artifact inactive
O=C(C1CC(=O)N(C2CCCC2)C1)N1CCN(c2ccc(F)cc2)CC1 (stereo unspecified)	Dyrk1A ADPGlo 61.1 (no result: GSK3A inh, STK33 inh) | Dyrk1A artifact inactive
COC(=O)c1cc2c([nH]c3ccccc32)c(C)n1	none (no result: GSK3A inh, Dyrk1A ADPGlo, STK33 inh)
COC(=O)c1cc(NC(=O)Nc2cccc(Cl)c2)ccc1Cl	Dyrk1A ADPGlo 53.2 | Dyrk1A artifact inactive
Cc1cccc(-c2noc(-c3ccno3)n2)c1	none
Cc1ccccc1OCCCC(=O)Nc1ccc(S(=O)(=O)Nc2onc(C)c2C)cc1	none
CS(=O)(=O)c1ccccc1C(=O)Nc1cccc(-c2nc3ccccc3o2)c1	none
Cc1oc2ncnc(N)c2c1C	Dyrk1A ADPGlo 50.3 | Dyrk1A artifact inactive
N#Cc1c2ccc(O)cc2n2ccccc12	Dyrk1A ADPGlo 86.8, STK33 inh 31.9 | Dyrk1A artifact inactive
O=c1cc(-c2ccc(O)cc2)oc2c(O)c(O)c(O)c(O)c12	Dyrk1A ADPGlo 54.4 (no result: GSK3beta inhib) | Dyrk1A artifact inactive
Oc1ccc2c(c1)oc1cc(O)ccc12	GSK3A inh 53.1, Dyrk1A ADPGlo 89.8 | Dyrk1A artifact inactive
O=C(CSCC(=O)Nc1nc(-c2ccc3c(c2)OCO3)cs1)Nc1nccs1	none
Cc1cc(C)cc(NC(=S)Nc2ccc3cn[nH]c3c2)c1	none (no result: GSK3A inh, STK33 inh)
O=C1NC(=O)/C(=C/c2ccc(-c3cc(C(=O)O)ccc3Cl)o2)S1	Dyrk1A ADPGlo 60.9 | Dyrk1A artifact inactive
CSCC(=O)Nc1nc(-c2ccc3c(c2)OCCO3)cs1	Dyrk1A ADPGlo 68.4 | Dyrk1A artifact inactive
CN(CC(=O)Nc1ccc(F)c(F)c1F)C(=O)c1ccc(=O)[nH]c1	none
O=C(O)C(=O)Nc1nc(-c2ccc3c(c2)OCCO3)cs1	none
O=C1/C(=C/c2ccc3c(c2)OCO3)Oc2cc(OCC(=O)N3CCC[C@H]3C(=O)O)ccc21	GSK3A inh 58.9, Dyrk1A ADPGlo 70.7 | Dyrk1A artifact inactive
O=C1c2ccccc2C(=O)c2c(Nc3ccc(CCO)cc3)ccc(O)c21	none
c1cc2c(cn1)cnc1cscc12	none
O=C(c1ccc2c3n(nc2c1)-c1ccccc1CO3)N1CCOCC1	GSK3A inh 50.9, Dyrk1A ADPGlo 58.6, STK33 inh 43.0 | Dyrk1A artifact 9.04µM
O=C1NC(=S)S/C1=C/c1ccc(N2CCOCC2)o1	none
COc1ccc(C(=O)N2CCN(c3ccc(C)cc3)CC2)cc1OC	none
CCOC(=O)[C@@H]1[C@H]2COc3ccccc3[C@@H]2N2C(=O)N(c3cccc(F)c3)C(=O)[C@@]12C	none (no result: GSK3beta inhib)
COc1cc(C=C2C(=O)c3ccccc3C2=O)ccc1O	Dyrk1A ADPGlo 96.8 | Dyrk1A artifact inactive
COc1ccc2c(c1OC)C(=O)OC2C1c2c(cc3c(c2OC)OCO3)CCN1C (stereo unspecified)	none
COc1ccc(/C=C2\SC(N3CCCCC3)=NC2=O)cc1	Dyrk1A ADPGlo 67.5 | Dyrk1A artifact inactive
O=C1NC(=O)/C(=C\c2ccc(Br)o2)S1	Dyrk1A ADPGlo 65.6 | Dyrk1A artifact inactive
CCOCCOc1nc2c(c(=O)n(C)c(=O)n2C)n1Cc1ccc(C)cc1	Dyrk1A ADPGlo 60.0 | Dyrk1A artifact inactive
CC(C)=CCc1cc(-c2oc3cc(O)cc(O)c3c(=O)c2O)ccc1O	Dyrk1A ADPGlo 62.7 | Dyrk1A artifact inactive
Cc1ccc(NC(=S)Nc2ccc3cn[nH]c3c2)cc1	Dyrk1A ADPGlo 63.4 | Dyrk1A artifact inactive
Cc1ccc(S(=O)(=O)N(Cc2ccc([N+](=O)[O-])cc2)C(=O)N2CCN(C)CC2)cc1	none (no result: GSK3A inh, STK33 inh)
NC(N)=NC(=O)c1nc(Cl)c(N)nc1N	Dyrk1A ADPGlo 64.3! | Dyrk1A artifact inactive
C[C@H]1CN([C@@H](C)CO)C(=O)c2cc(NC(=O)CCN3CCOCC3)ccc2O[C@H]1CN(C)C(=O)Nc1ccc(F)cc1	none (no result: GSK3beta inhib)
C=CCc1cc(OC)ccc1OCCCCn1cncn1	none
COc1cc(/C=C2\SC(N)=NC2=O)ccc1O	Dyrk1A ADPGlo 89.8, STK33 inh 26.1 | Dyrk1A artifact inactive
O=C(O)CCC(=O)Nc1ccc(N2CCCCCC2)cc1	Dyrk1A ADPGlo 53.1 | Dyrk1A artifact inactive
Oc1ccc2nnc3c(Br)cnn3c2c1	Dyrk1A ADPGlo 77.2 | Dyrk1A artifact inactive
COc1cccc(/C=C2\Oc3cc(OCC(=O)N4Cc5ccccc5C[C@H]4C(=O)O)ccc3C2=O)c1	none
COc1c(O)cc2oc(-c3ccc(O)cc3)cc(=O)c2c1O	none
O=C(Nc1cccc(Cl)c1)Nc1nccs1	Dyrk1A ADPGlo 58.6 | Dyrk1A artifact inactive
Cc1cccc(OCC(=O)NCC(=O)N/N=C/c2cccnc2)c1	none
Cn1cnc2c(=O)sc3ccccc3c21	Dyrk1A ADPGlo 70.4 | Dyrk1A artifact inactive
Cc1nc(NC(=O)c2ccccc2)sc1-c1csc(NCc2ccco2)n1	Dyrk1A ADPGlo 66.6 (no result: GSK3A inh, STK33 inh) | Dyrk1A artifact inactive
O=C(OCc1nnc(-c2ccccc2)o1)c1ccc2c(c1)OCO2	none
CC(=O)c1cccc(NC(=O)Nc2ccc3c(c2)N(C)C(=O)CS3)c1	Dyrk1A ADPGlo 50.1 | Dyrk1A artifact inactive
CC(=O)N(/N=C1\Sc2ccccc2C1=O)c1cccc(C)c1	Dyrk1A ADPGlo 50.0 | Dyrk1A artifact inactive
Cc1nn(-c2ccccc2)c(Cl)c1/C=N/Nc1nc2ccccc2n1C	none
COCCn1cnnc1SCC(=O)Nc1ccc(Br)cc1F	none
CCCC[n+]1ccc(-c2nc3ccc([N+](=O)[O-])cc3[nH]2)cc1	Dyrk1A ADPGlo 83.3 | Dyrk1A artifact inactive
COC(=O)c1nccc2c1[nH]c1ccccc12	Dyrk1A ADPGlo 65.8 | Dyrk1A artifact inactive
Cc1cccc(Nc2cc(C)c3c(O)cccc3n2)c1C	Dyrk1A ADPGlo 68.0 | Dyrk1A artifact inactive
O=c1c(-c2ccccc2)c(-c2ccccc2)oc2cc(O)cc(O)c12	none
